Measured values from ChEMBL document CHEMBL1687919, “Design, synthesis, and structure-activity relationship of Trypanosoma brucei leucyl-tRNA synthetase inhibitors as antitrypanosomal agents” (J Med Chem, 2011).

Legend:
[1] = Inhibition of Trypanosoma brucei TREU927 Leucyl-tRNA Synthetase expressed in Escherichia coli BL21 (DE3)-RIPL using [14C]Leu by scintillation counting
Summary of the method: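 Compound preincubated 20 min at 37 °C without ATP, then started with 4 mM ATP. After 15 min, TCA-precipitated on filters. Nine-point IC50 curves, sigmoidal fit, reference inhibitor per batch.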

L929 = assay: Cytotoxicity against mouse L929 cells after 72 hrs; type: cell-based; conditions: L929, 72 h
Summary of the method: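 Fibroblasts grown in D-MEM with 10% FBS and pen/strep, kept subconfluent. Seeded from 1 × 10^4/mL suspension, attached overnight, medium replaced, serially diluted compound added from DMSO. Exposure 72 h at 37 °C, 5% CO2. Resazurin added for 3-4 h more, fluorescence read at ex 544/em 590 nm.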

[2] = tested on: Trypanosoma brucei brucei; assay: Antitrypanosomal activity against bloodstream-form Trypanosoma brucei brucei 427 after 72 hrs; type: functional, organism-based; conditions: Trypanosoma brucei, 427, 72 h
Summary of the method: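 HMI-9 with 10% FBS, 10% Serum Plus and pen/strep; log-phase parasites at final 1.0 × 10^5/mL, 0.4% DMSO. Serially diluted compound, 72 h at 37 °C, 5% CO2, then resazurin for 2-4 h more. Fluorescence read at ex 544/em 590 nm. Triplicates averaged, IC50 from sigmoidal dose-response fit; suramin and pentamidine as positive controls.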

Compound	IC50 [1]	IC50 (L929)	IC50 [2]
O=C1c2ccccc2C(=O)N1CCCOc1ccc2c(c1)B(O)OC2	> 100 µM	–	–
CCOC(=O)/C=C/c1cccc2c1B(O)OC2	> 1000 µM	–	–
CCOC(=O)CCc1cccc2c1B(O)OC2	> 1000 µM	–	–
OCCCc1cccc2c1B(O)OC2	541 µM	–	–
O=C(/C=C/c1cccc2c1B(O)OC2)c1ccccc1	412 µM	–	–
CCOC(=O)/C=C/c1ccc2c(c1)B(O)OC2	578 µM	–	–
CCOC(=O)CCc1ccc2c(c1)B(O)OC2	16.7 µM	–	–
OCCCc1ccc2c(c1)B(O)OC2	688 µM	–	–
O=C(/C=C/c1ccc2c(c1)B(O)OC2)c1ccccc1	209 µM	–	–
OB1OCc2ccc(O)cc21	30.9 µM	–	–
OB1OCc2ccc(OCc3ccccc3)cc21	30.6 µM	–	–
OB1OCc2ccc(OCc3ccccc3F)cc21	25.6 µM	–	–
OB1OCc2ccc(Oc3ccc4ccccc4n3)cc21	63 µM	–	–
OB1OCc2ccc(OCc3ccccn3)cc21	> 100 µM	–	–
OB1OCc2ccc(OCC3CCCCC3)cc21	> 100 µM	–	–
COC(COc1ccc2c(c1)B(O)OC2)OC	71.3 µM	–	–
O=C(O)COc1ccc2c(c1)B(O)OC2	> 100 µM	–	–
O=CCOc1ccc2c(c1)B(O)OC2	> 100 µM	–	–
CC(C)(C)OC(=O)NCCOc1ccc2c(c1)B(O)OC2	> 100 µM	–	–
CCOc1ccc2c(c1)B(O)OC2	13 µM	–	–
CCCOc1ccc2c(c1)B(O)OC2	30.9 µM	–	–
CC(C)Oc1ccc2c(c1)B(O)OC2	15.8 µM	–	–
CCCCOc1ccc2c(c1)B(O)OC2	54.3 µM	–	–
COCCOc1ccc2c(c1)B(O)OC2	> 100 µM	–	–
CCOC(=O)COc1ccc2c(c1)B(O)OC2	3.5 µM	> 10 µg/mL	0.72 µM

Compound	IC50 [1]	IC50 (L929)	IC50 [2]
O=C(Nc1ccccc1)Oc1ccc2c(c1)B(O)OC2	43.1 µM	–	–
O=C(NC1CCCCC1)Oc1ccc2c(c1)B(O)OC2	32.3 µM	–	–
COC(=O)COc1ccc2c(c1)B(O)OC2	3.6 µM	> 10 µg/mL	1.22 µM
CC(C)(C)OC(=O)COc1ccc2c(c1)B(O)OC2	7.4 µM	> 10 µg/mL	2.61 µM
CCOC(=O)C(C)Oc1ccc2c(c1)B(O)OC2 (stereo not drawn)	2.8 µM	> 10 µg/mL	3 µM
CCOC(=O)C(CC)Oc1ccc2c(c1)B(O)OC2 (stereo not drawn)	1.6 µM	> 10 µg/mL	11.3 µM
CCOC(=O)C(C)(C)Oc1ccc2c(c1)B(O)OC2	2.1 µM	> 10 µg/mL	5.49 µM
CCOC(=O)C(Oc1ccc2c(c1)B(O)OC2)c1ccccc1 (stereo not drawn)	41.7 µM	–	–
CCNC(=O)COc1ccc2c(c1)B(O)OC2	77.7 µM	–	–
CC(C)(C)NC(=O)COc1ccc2c(c1)B(O)OC2	> 100 µM	–	–
CCCC(=O)COc1ccc2c(c1)B(O)OC2	30.8 µM	–	–
CCC(=O)COc1ccc2c(c1)B(O)OC2	27.2 µM	–	–
CCC(=O)C(C)Oc1ccc2c(c1)B(O)OC2 (stereo not drawn)	2.5 µM	> 10 µg/mL	8.25 µM
CCCC(=O)C(CC)Oc1ccc2c(c1)B(O)OC2 (stereo not drawn)	2.9 µM	> 10 µg/mL	12.9 µM
CC(=O)C(C)Oc1ccc2c(c1)B(O)OC2 (stereo not drawn)	3.8 µM	> 10 µg/mL	2.09 µM
CC(=O)C(C)(C)Oc1ccc2c(c1)B(O)OC2	5 µM	> 10 µg/mL	0.37 µM
CCC(Oc1ccc2c(c1)B(O)OC2)C(C)=O (stereo not drawn)	3.5 µM	> 10 µg/mL	3.76 µM
CCCC(Oc1ccc2c(c1)B(O)OC2)C(C)=O (stereo not drawn)	31.4 µM	–	–
CC(=O)C(Oc1ccc2c(c1)B(O)OC2)C(C)C (stereo not drawn)	4.5 µM	> 10 µg/mL	2.74 µM
CC(C)CC(=O)COc1ccc2c(c1)B(O)OC2	67.6 µM	–	–
CCC(O)C(C)Oc1ccc2c(c1)B(O)OC2 (stereo not drawn)	> 100 µM	–	–
OB1OCc2ccccc21 [BENZOXABOROLE]	22.1 µM	–	–
N=C(N)c1ccc(OCCCCCOc2ccc(C(=N)N)cc2)cc1 [PENTAMIDINE]	–	–	0.026 µM
Cc1ccc(C(=O)Nc2ccc(S(=O)(=O)O)c3cc(S(=O)(=O)O)cc(S(=O)(=O)O)c23)cc1NC(=O)c1cccc(NC(=O)Nc2cccc(C(=O)Nc3cc(C(=O)Nc4ccc(S(=O)(=O)O)c5cc(S(=O)(=O)O)cc(S(=O)(=O)O)c45)ccc3C)c2)c1 [SURAMIN]	–	–	0.005 µM
